Source: ChEMBL document CHEMBL1126568, “Nucleosides and nucleotides. 122. 2'-C-cyano-2'-deoxy-1-beta-D-arabinofuranosylcytosine and its derivatives. A new class of nucleoside with a broad antitumor spectrum” (J Med Chem, 1993)

Experiments:
[1] = Tested in vitro inhibitory activity against human oral epidermoid carcinoma KB cells; format: functional, cell-based
How it was run: (§1)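 MTT growth assay: 2 × 10³ cells/well exposed to compound or left untreated for 72 h. MTT then added for 4 h more; formazan dissolved in DMSO and OD read at 540 nm. % inhibition = [1 − OD sample/OD control] × 100. IC₅₀ (μM) is the concentration giving 50% growth inhibition. Single-concentration inhibition measured at 100 μg/mL.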

L1210 [2] = assay: Tested in vitro inhibitory activity against murine leukemia L1210; format: functional, cell-based; conditions: Mus musculus; how it was run: as §1
PC-13 = assay: Tested in vitro against PC-13 human lung large cell carcinoma; format: functional, cell-based; how it was run: as §1
KKLS = assay: Tested in vitro against KKLS human stomach adenocarcinoma; format: functional, cell-based; how it was run: as §1
[3] = test system: KATO III stomach cancer cell line; assay: Tested in vitro against KATO-III human stomach adenocarcinoma; format: functional, cell-based; how it was run: as §1
SW48 = assay: Tested in vitro against SW-48 human colon adenocarcinoma; format: functional, cell-based; how it was run: as §1
MCF7 = assay: Tested in vitro against MCF-7 human breast adenocarcinoma; format: functional, cell-based; how it was run: as §1
HT-1080 = assay: Tested in vitro against HT1080 cell line human fibrosarcoma; format: functional, cell-based; how it was run: as §1
ST-KM-1 = assay: Tested in vitro against ST-KM human stomach adenocarcinoma; format: functional, cell-based; conditions: ST-KM-1, Stomach; how it was run: as §1
OST = assay: Tested in vitro against OST human osteosarcoma; format: functional, cell-based; how it was run: as §1
PC-9 = assay: Tested in vitro against PC-9 human lung adenocarcinoma; format: functional, cell-based; how it was run: as §1
MKN-45 = assay: Tested in vitro against MKN-45 human stomach adenocarcinoma; format: functional, cell-based; conditions: MKN-45, Stomach; how it was run: as §1
HOS-TE85 = assay: Tested in vitro against MNNG/HOS cell line human osteosarcoma; format: functional, cell-based; how it was run: as §1
PC-8 = assay: Tested in vitro against PC-8 human lung adenocarcinoma; format: functional, cell-based; how it was run: as §1
QG-95 = assay: Tested in vitro against QG-95 human squamous cell carcinoma; format: functional, cell-based; how it was run: as §1
A-375 = assay: Tested in vitro against A-375 cell line human melanoma; format: functional, cell-based; how it was run: as §1
COLO 320 = assay: Tested in vitro against colo-320 human colon adenocarcinoma; format: functional, cell-based; conditions: COLO 320, Colon; how it was run: as §1
L1210 [4] = assay: Percent inhibition against murine leukemia L1210 at 100 ug/mL; format: functional; conditions: Mus musculus; how it was run: as §1
[5] = Percent inhibition against human oral epidermoid carcinoma KB cells at 100 ug/mL; format: functional; how it was run: as §1

| SMILES | IC50 [1] [µM] | IC50 (L1210 [2]) [µM] | IC50 (PC-13) [µM] | IC50 (KKLS) [µM] | IC50 [3] [µM] | IC50 (SW48) [µM] | IC50 (MCF7) [µM] | IC50 (HT-1080) [µM] | IC50 (ST-KM-1) [µM] | IC50 (OST) [µM] | IC50 (PC-9) [µM] | IC50 (MKN-45) [µM] | IC50 (HOS-TE85) [µM] | IC50 (PC-8) [µM] | IC50 (QG-95) [µM] | IC50 (A-375) [µM] | IC50 (COLO 320) [µM] | inhibition at 100 µg/mL (L1210 [4]) [%] | inhibition at 100 µg/mL [5] [%] |
| --- | --- | --- | --- | --- | --- | --- | --- | --- | --- | --- | --- | --- | --- | --- | --- | --- | --- | --- | --- |
| N#C[C@H]1[C@H](O)[C@@H](CO)O[C@H]1n1cnc2c(N)ncnc21 | 163 | 5.8 | > 360 | > 360 | > 360 | > 360 | > 360 | > 360 | > 360 | > 360 | > 360 | > 360 | > 360 | > 360 | > 360 | 308 | > 360 | – | – |
| N#C[C@H]1C(O)[C@@H](CO)O[C@H]1n1ccc(=O)[nH]c1=O (stereo partly drawn) | – | – | – | – | – | – | – | – | – | – | – | – | – | – | – | – | – | 10.2 | 8.4 |
| N#CC1=C[C@@H](CO)O[C@H]1n1ccc(N)nc1=O | – | 261 | 363 | > 430 | 31.6 | 273 | 299 | 248 | 350 | 235 | > 430 | 376 | 205 | > 430 | 427 | 145 | 150 | – | 46.8 |
| Cc1cn([C@@H]2O[C@H](CO)C=C2C#N)c(=O)[nH]c1=O | 30.4 | 12.4 | – | – | – | – | – | – | – | – | – | – | – | – | – | – | – | – | – |
| Cc1cn([C@@H]2O[C@H](CO)C(O)[C@@H]2C#N)c(=O)[nH]c1=O (stereo partly drawn) | – | – | – | – | – | – | – | – | – | – | – | – | – | – | – | – | – | 6.7 | -6 |

Continued, in another order:

| IC50 [1] [µM] | IC50 (L1210 [2]) [µM] | IC50 (PC-13) [µM] | IC50 (KKLS) [µM] | IC50 [3] [µM] | IC50 (SW48) [µM] | IC50 (MCF7) [µM] | IC50 (HT-1080) [µM] | IC50 (ST-KM-1) [µM] | IC50 (OST) [µM] | IC50 (PC-9) [µM] | IC50 (MKN-45) [µM] | IC50 (HOS-TE85) [µM] | IC50 (PC-8) [µM] | IC50 (QG-95) [µM] | IC50 (A-375) [µM] | IC50 (COLO 320) [µM] | SMILES | inhibition at 100 µg/mL (L1210 [4]) [%] | inhibition at 100 µg/mL [5] [%] |
| --- | --- | --- | --- | --- | --- | --- | --- | --- | --- | --- | --- | --- | --- | --- | --- | --- | --- | --- | --- |
| 97.8 | 68.8 | – | – | – | – | – | – | – | – | – | – | – | – | – | – | – | CC(=O)Nc1ccn([C@@H]2O[C@H](CO)C=C2C#N)c(=O)n1 | – | – |
| 2.3 | 0.05 | > 410 | > 410 | > 410 | > 410 | 0.62 | – | > 410 | > 410 | – | 57.6 | – | 1.1 | > 410 | > 410 | 0.04 | Nc1ccn([C@@H]2O[C@H](CO)[C@@H](O)[C@@H]2O)c(=O)n1 [CYTARABINE] | – | – |
| 230 | 25.3 | – | – | – | – | – | – | – | – | – | – | – | – | – | – | – | CC(=O)Nc1ccn([C@@H]2O[C@H](CO)[C@@H](O)[C@@H]2C#N)c(=O)n1 | – | – |
